≈ marks a conversion by molar mass, not a printed value.
How the values were obtained:
Assay type in all cases: functional
Haemophilus influenzae [1] = experiment: Antibacterial activity against beta-lactamase nonproducing ampicillin resistant Haemophilus influenzae isolate assessed as percent susceptible isolates by broth microdilution method
In short: (§1)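 Clinical isolates were tested by broth microdilution in Haemophilus test medium following CLSI guidelines, with H. influenzae ATCC 49247 as the QC strain. β-Lactamase was detected by chromogenic nitrocefin test. ftsI was PCR-amplified and sequenced across nt 936–1640 (aa 327–540). Classes: BLNAS (no mechanism), BLNAR (ftsI substitutions), BLPAR (β-lactamase only), BLPACR (both). Agents tested were amoxicillin, amoxicillin-clavulanate (2:1), cefaclor, cefuroxime, cefotaxime and cefixime.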

Haemophilus influenzae [2] = experiment: Antibacterial activity against Haemophilus influenzae group IIb isolates with ftsI gene mutation by broth microdilution method; in short: as §1
Haemophilus influenzae [3] = experiment: Antibacterial activity against beta-lactamase nonproducing ampicillin susceptible Haemophilus influenzae isolate assessed as percent susceptible isolates by broth microdilution method
In short: (§2)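 Broth microdilution in Haemophilus test medium per CLSI guidelines on clinical isolates, with H. influenzae ATCC 49247 as quality-control strain; β-lactamase production detected by nitrocefin chromogenic cephalosporin test; isolates classed by β-lactamase status and ftsI (PBP 3) sequencing of amino acids 327 to 540. Agents tested: amoxicillin, amoxicillin-clavulanic acid (2:1), cefaclor, cefuroxime, cefotaxime, cefixime.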

Haemophilus influenzae [4] = experiment: Antibacterial activity against beta-lactamase producing amoxicillin-clavulanic acid-resistant Haemophilus influenzae isolate assessed as percent resistant isolates by broth microdilution method; in short: as §1
Haemophilus influenzae [5] = experiment: Antibacterial activity against beta-lactamase producing amoxicillin-clavulanic acid-resistant Haemophilus influenzae isolate by broth microdilution method; in short: as §1
Haemophilus influenzae [6] = experiment: Antibacterial activity against Haemophilus influenzae group I isolates with ftsI gene mutation by broth microdilution method; in short: as §1
Haemophilus influenzae [7] = experiment: Antibacterial activity against beta-lactamase producing amoxicillin-clavulanic acid-resistant Haemophilus influenzae isolate assessed as percent susceptible isolates by broth microdilution method; in short: as §2
Haemophilus influenzae [8] = experiment: Antibacterial activity against beta-lactamase positive ampicillin resistant Haemophilus influenzae isolate by broth microdilution method; in short: as §1
Haemophilus influenzae [9] = experiment: Antibacterial activity against beta-lactamase nonproducing ampicillin resistant Haemophilus influenzae isolate assessed as percent resistant isolates by broth microdilution method; in short: as §1
Haemophilus influenzae [10] = experiment: Antibacterial activity against Haemophilus influenzae group IIa isolates with ftsI gene mutation by broth microdilution method; in short: as §1
Haemophilus influenzae [11] = experiment: Antibacterial activity against beta-lactamase nonproducing ampicillin resistant Haemophilus influenzae isolate by broth microdilution method; in short: as §1
Haemophilus influenzae [12] = experiment: Antibacterial activity against Haemophilus influenzae group IId isolates with ftsI gene mutation by broth microdilution method; in short: as §1
Haemophilus influenzae [13] = experiment: Antibacterial activity against Haemophilus influenzae group IIc isolates with ftsI gene mutation by broth microdilution method; in short: as §1
Haemophilus influenzae [14] = experiment: Antibacterial activity against beta-lactamase nonproducing ampicillin susceptible Haemophilus influenzae isolate assessed as percent resistant isolates by broth microdilution method; in short: as §1
Haemophilus influenzae [15] = experiment: Antibacterial activity against beta-lactamase nonproducing ampicillin susceptible Haemophilus influenzae isolate by broth microdilution method; in short: as §1
Haemophilus influenzae [16] = experiment: Antibacterial activity against Haemophilus influenzae group III-like isolates with ftsI gene mutation by broth microdilution method; in short: as §1
Haemophilus influenzae [17] = experiment: Antibacterial activity against beta-lactamase positive ampicillin resistant Haemophilus influenzae isolate assessed as percent resistant isolates by broth microdilution method; in short: as §1

Compound: C=CC1=C(C(=O)O)N2C(=O)[C@@H](NC(=O)/C(=N\OCC(=O)O)c3csc(N)n3)[C@H]2SC1 [CEFIXIME]
- Activity (Haemophilus influenzae [1]): 99%
- MIC50 (Haemophilus influenzae [2]): 0.06 µg/mL (≈ 0.132 µM)
- MIC90 (Haemophilus influenzae [2]): 0.12 µg/mL (≈ 0.265 µM)
- Activity (Haemophilus influenzae [3]): 100%
- Activity (Haemophilus influenzae [4]): 0%
- MIC50 (Haemophilus influenzae [5]): 0.06 µg/mL
- MIC90 (Haemophilus influenzae [5]): 0.12 µg/mL
- MIC (Haemophilus influenzae [6]): 0.06 µg/mL (≈ 0.132 µM)
- MIC50 (Haemophilus influenzae [6]): 0.06 µg/mL (≈ 0.132 µM)
- MIC90 (Haemophilus influenzae [6]): 0.12 µg/mL (≈ 0.265 µM)
- Activity (Haemophilus influenzae [7]): 100%
- MIC50 (Haemophilus influenzae [8]): ≤ 0.01 µg/mL
- MIC90 (Haemophilus influenzae [8]): 0.06 µg/mL (≈ 0.132 µM)
- Activity (Haemophilus influenzae [9]): 1%
- MIC50 (Haemophilus influenzae [10]): 0.06 µg/mL (≈ 0.132 µM)
- MIC90 (Haemophilus influenzae [10]): 0.25 µg/mL (≈ 0.551 µM)
- MIC50 (Haemophilus influenzae [11]): 0.06 µg/mL (≈ 0.132 µM)
- MIC90 (Haemophilus influenzae [11]): 0.25 µg/mL (≈ 0.551 µM)
- MIC50 (Haemophilus influenzae [12]): 0.06 µg/mL (≈ 0.132 µM)
- MIC90 (Haemophilus influenzae [12]): 0.12 µg/mL (≈ 0.265 µM)
- MIC50 (Haemophilus influenzae [13]): 0.06 µg/mL (≈ 0.132 µM)
- MIC90 (Haemophilus influenzae [13]): 0.12 µg/mL (≈ 0.265 µM)
- Activity (Haemophilus influenzae [14]): 0%
- MIC50 (Haemophilus influenzae [15]): 0.06 µg/mL (≈ 0.132 µM)
- MIC90 (Haemophilus influenzae [15]): 0.06 µg/mL (≈ 0.132 µM)
- MIC50 (Haemophilus influenzae [16]): 1 µg/mL (≈ 2.21 µM)
- MIC90 (Haemophilus influenzae [16]): 4 µg/mL (≈ 8.82 µM)
- Activity (Haemophilus influenzae [17]): 0%

Compound: CO/N=C(\C(=O)N[C@@H]1C(=O)N2C(C(=O)O)=C(COC(C)=O)CS[C@H]12)c1csc(N)n1 [CEFOTAXIME]
- Activity (Haemophilus influenzae [1]): 99%
- MIC50 (Haemophilus influenzae [2]): 0.06 µg/mL (≈ 0.132 µM)
- MIC90 (Haemophilus influenzae [2]): 0.12 µg/mL (≈ 0.263 µM)
- Activity (Haemophilus influenzae [3]): 100%
- Activity (Haemophilus influenzae [4]): 0%
- MIC50 (Haemophilus influenzae [5]): 0.03 µg/mL
- MIC90 (Haemophilus influenzae [5]): 0.06 µg/mL
- MIC50 (Haemophilus influenzae [6]): 0.03 µg/mL (≈ 0.0659 µM)
- MIC90 (Haemophilus influenzae [6]): 0.12 µg/mL (≈ 0.263 µM)
- Activity (Haemophilus influenzae [7]): 100%
- MIC90 (Haemophilus influenzae [8]): 0.06 µg/mL (≈ 0.132 µM)
- Activity (Haemophilus influenzae [9]): 1%
- MIC50 (Haemophilus influenzae [10]): 0.06 µg/mL (≈ 0.132 µM)
- MIC90 (Haemophilus influenzae [10]): 0.25 µg/mL (≈ 0.549 µM)
- MIC50 (Haemophilus influenzae [11]): 0.06 µg/mL (≈ 0.132 µM)
- MIC90 (Haemophilus influenzae [11]): 0.25 µg/mL (≈ 0.549 µM)
- MIC50 (Haemophilus influenzae [12]): 0.03 µg/mL (≈ 0.0659 µM)
- MIC90 (Haemophilus influenzae [12]): 0.12 µg/mL (≈ 0.263 µM)
- MIC50 (Haemophilus influenzae [13]): 0.06 µg/mL (≈ 0.132 µM)
- MIC90 (Haemophilus influenzae [13]): 0.12 µg/mL (≈ 0.263 µM)
- Activity (Haemophilus influenzae [14]): 0%
- MIC (Haemophilus influenzae [15]): ≤ 0.01 µg/mL
- MIC50 (Haemophilus influenzae [15]): ≤ 0.01 µg/mL
- MIC90 (Haemophilus influenzae [15]): 0.06 µg/mL (≈ 0.132 µM)
- MIC50 (Haemophilus influenzae [16]): 0.5 µg/mL (≈ 1.1 µM)
- MIC90 (Haemophilus influenzae [16]): 4 µg/mL (≈ 8.78 µM)
- Activity (Haemophilus influenzae [17]): 0%

Compound: CO/N=C(\C(=O)N[C@@H]1C(=O)N2C(C(=O)O)=C(COC(N)=O)CS[C@H]12)c1ccco1 [CEFUROXIME]
- Activity (Haemophilus influenzae [1]): 98%
- MIC50 (Haemophilus influenzae [2]): 2 µg/mL (≈ 4.71 µM)
- MIC90 (Haemophilus influenzae [2]): 2 µg/mL (≈ 4.71 µM)
- Activity (Haemophilus influenzae [3]): 100%
- Activity (Haemophilus influenzae [4]): 0%
- MIC50 (Haemophilus influenzae [5]): 1 µg/mL
- MIC90 (Haemophilus influenzae [5]): 2 µg/mL
- MIC (Haemophilus influenzae [6]): 0.5 µg/mL (≈ 1.18 µM)
- MIC50 (Haemophilus influenzae [6]): 0.5 µg/mL (≈ 1.18 µM)
- MIC90 (Haemophilus influenzae [6]): 2 µg/mL (≈ 4.71 µM)
- Activity (Haemophilus influenzae [7]): 100%
- MIC50 (Haemophilus influenzae [8]): 1 µg/mL (≈ 2.36 µM)
- MIC90 (Haemophilus influenzae [8]): 1 µg/mL (≈ 2.36 µM)
- Activity (Haemophilus influenzae [9]): 2%
- MIC50 (Haemophilus influenzae [10]): 2 µg/mL (≈ 4.71 µM)
- MIC90 (Haemophilus influenzae [10]): 4 µg/mL (≈ 9.43 µM)
- MIC50 (Haemophilus influenzae [11]): 2 µg/mL (≈ 4.71 µM)
- MIC90 (Haemophilus influenzae [11]): 4 µg/mL (≈ 9.43 µM)
- MIC (Haemophilus influenzae [12]): 0.5 µg/mL (≈ 1.18 µM)
- MIC50 (Haemophilus influenzae [12]): 0.5 µg/mL (≈ 1.18 µM)
- MIC90 (Haemophilus influenzae [12]): 4 µg/mL (≈ 9.43 µM)
- MIC50 (Haemophilus influenzae [13]): 2 µg/mL (≈ 4.71 µM)
- MIC90 (Haemophilus influenzae [13]): 2 µg/mL (≈ 4.71 µM)
- Activity (Haemophilus influenzae [14]): 0%
- MIC50 (Haemophilus influenzae [15]): 0.5 µg/mL (≈ 1.18 µM)
- MIC90 (Haemophilus influenzae [15]): 1 µg/mL (≈ 2.36 µM)
- MIC50 (Haemophilus influenzae [16]): 4 µg/mL (≈ 9.43 µM)
- MIC90 (Haemophilus influenzae [16]): 8 µg/mL (≈ 18.9 µM)
- Activity (Haemophilus influenzae [17]): 0%
